Screening data deposited in PubChem BioAssay by The Scripps Research Institute Molecular Screening Center.
UHRF1 binding: UHRF1 methyl-DNA binding inhibition | Q96T88 | UHRF1 binding to methylated oligo, TR-FRET | inhibition, % at 4.4 µM | 0.75% of 370,000 active | AID 687016; in the data active = inhibition above about 21%;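 note: UHRF1 SRA domain binding a hemimethylated CpG hairpin DNA probe; 0% = median of test compound wells and 100% = reference inhibitor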
TDP2 absorb: blocks human TDP2 phosphodiesterase activity; AID 720702; O95551; 0.34% of 370,000 active; recombinant TDP2, T5PNP hydrolysis, p-nitrophenol absorbance 415 nm; inhibition, % at 12.8 µM;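 active = inhibition above the mean of all tested compounds plus 3 SD, set per campaign, cut at about 25% in these data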;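 note: 0% = DMSO with enzyme and 100% = buffer with substrate but no TDP2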
Target sequence (O95551 whole entry, looked up): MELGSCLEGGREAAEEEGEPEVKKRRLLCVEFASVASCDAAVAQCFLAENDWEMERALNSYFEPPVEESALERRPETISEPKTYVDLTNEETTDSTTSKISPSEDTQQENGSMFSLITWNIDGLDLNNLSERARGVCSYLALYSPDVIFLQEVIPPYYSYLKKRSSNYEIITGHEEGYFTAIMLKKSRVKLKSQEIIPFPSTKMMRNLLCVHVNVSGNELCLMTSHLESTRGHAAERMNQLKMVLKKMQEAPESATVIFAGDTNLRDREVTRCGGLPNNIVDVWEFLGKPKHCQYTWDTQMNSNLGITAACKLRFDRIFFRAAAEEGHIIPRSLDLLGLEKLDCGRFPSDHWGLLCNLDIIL
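test system = human TDP2 enzyme | input = TDP2 enzyme at 120 nM final | medium = 50 mM Tris-HCl pH 7.5 with Mg2+, KCl, DTT, BSA | also added = T5PNP substrate, 5 mM | times = 2 h at 37 °C | technique = epi absorbance | benchmarks = high control without enzyme, low control DMSO plus TDP2 | replication = each compound tested once, singlicate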
LEDGF integ inh: blocks HIV-1 LEDGF/p75-dependent DNA integration. TR-FRET IN-LEDGF/p75 DNA integration, Eu/Cy5. inhibition, % at 3.7 µM. AID 743269. 0.64% of 370,000 active;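 active = inhibition above the screen-wide mean plus 3 SD, cut at about 13% in these data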;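 note: signal is the Cy5 over europium emission ratio at 671 and 618 nm; 0% = plate median of compound wells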
Rin1-Abl PPI inh: inhibitors of human Rin1-Abl protein interaction. AID 588664. inhibition, % at 7.35 µM. P00519+Q13671. 0.4% of 360,000 active. TR-FRET Rin1/Abl binding, biochemical; in the data active = inhibition above about 5%, passing the limit was not always enough
MBD2 inh: inhibitors of human MBD2 binding to methylated oligonucleotide. Q9UBB5. TR-FRET. inhibition, % at 4.4 µM. 0.31% of 370,000 active. AID 686964; in the data active = inhibition above about 13%
IN multimer up: HIV-1 integrase multimerization activation, counter-screen | shares compounds with LEDGF integ inh | TR-FRET HIV-1 integrase multimerization, biochemical | activation, % at 7.7 µM | 17% of 2,000 active | AID 1053131; in the data active = activation above about 8.9%
TR-FRET interf: optically interferes with TR-FRET readout in LEDGF counter-screen. shares compounds with LEDGF integ inh. TR-FRET optical interference counterscreen, HIV-1 IN multimerization. inhibition, % at 7.7 µM. 2,000 tested, under 10 active. AID 1053135;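 active = inhibition above the mean over all tested compounds plus 3 SD, which no compound reached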;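 note: 0% = integrase with antibodies and DMSO and 100% = antibodies without integrase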
IN-LEDGF confirm: LEDGF/p75-dependent HIV-1 integration inhibition, confirmation; shares compounds with LEDGF integ inh; TR-FRET LEDGF/p75-dependent HIV-1 integration, biochemical; inhibition, % at 3.7 µM; 36% of 2,000 active; AID 1053136; in the data active = inhibition above about 14%
The depositor's hits bear a star; / = no result given. Compounds with a hit are over-represented: about 1.9% of the library has one in this group of screens.

SMILES	UHRF1 binding	TDP2 absorb	LEDGF integ inh	Rin1-Abl PPI inh	MBD2 inh	IN multimer up	TR-FRET interf	IN-LEDGF confirm
O=C(CCl)Nc1nc(-c2ccco2)c(-c2ccco2)s1	2.3	5.3	24.5*	-1.5	-0.5	22.8*	-114.6	68.0*
CN(C)c1ccc(/C=C(/NC(=O)c2ccccc2)C(=O)N2CCCC2)cc1	5.0	-12.5	8.0	-0.8	-3.4	/	/	/
O=C(/C=C/c1ccc(F)cc1)N1CCCN(C(=O)/C=C/c2ccc(F)cc2)CC1	6.3	7.7	25.2*	-1.9	3.3	-0.2	0.9	-0.5
NC(=O)CC1Nc2cccc3cccc(c23)NC1=O (configuration not stated)	-2.0	9.8	18.7*	-0.8	-2.3	35.3*	-125.7	31.5*
Cc1cc(O)c(CN(C)C)c2c1C(=O)/C(=C/c1ccco1)O2	16.0	14.0	26.4*	-0.7	6.3	11.4*	-40.6	24.4*
COc1ccc(-c2c(C(=O)c3ccc(Br)cc3)[nH]c(N)c2C(=O)c2ccccc2)cc1OC	0.0	4.8	-3.5	/	0.9	/	/	/
CC(C)(C)C(=O)Nc1ccc(/C=C/C(=O)c2ccco2)cc1	-4.2	15.6	34.1*	-0.1	-3.5	0.3	-1.3	-3.5
COc1ccccc1OCCSc1nnnn1-c1ccc(C)cc1	-1.8	-12.8	37.2*	-0.8	-5.4	-2.8	13.9	10.3
CC(=O)c1sc(NCc2ccccc2)nc1C	-0.6	11.2	28.6*	-1.5	-7.4	-1.1	5.5	2.7
Cc1ccccc1NC(=O)c1sc2nc3c(c(-c4ccco4)c2c1N)CCC3	14.5	-7.7	46.1*	-1.9	4.7	1.4	-7.0	1.0
O=C1c2c(O)cc(O)cc2O[C@H](c2ccc(O)c(O)c2)[C@H]1O	0.3	-17.4	22.6*	0.6	-5.8	1.6	-8.2	12.1
NS(=O)(=O)c1ccc(NC(=S)NC(=O)/C=C/c2ccco2)cc1	17.5	-7.1	33.4*	3.7	-4.8	12.7*	-45.2	37.9*
O=S(=O)(N/N=C/c1ccccc1F)c1ccccc1	-0.5	2.4	2.3	1.6	3.0	/	/	/
CN(c1ccc(Cl)cc1)c1cc2c(c3c1ccn3C)C1CCC2O1 (configuration not stated)	-4.6	2.3	-0.5	0.9	-3.8	/	/	/
CCOC(=O)[C@]12CCCC=C1N(Cc1ccc(OC)cc1)C(=O)[C@@H]2CC(=O)NCCCN1CCCC1=O	-1.9	0.5	-3.1	/	2.5	/	/	/
CCc1nc2ccc(C(=O)NCCCN3CCCC3=O)cn2c1N(CC)Cc1cccc(Br)c1	1.8	-5.8	-2.3	1.1	5.8	/	/	/
C=CCN(C)CC#Cc1ccc(OC)cc1	1.7	2.3	-4.0	/	6.4	/	/	/
COC1=CC(=O)C(C2CC(=O)c3c(O)cc(O)cc3O2)=CC1=O (configuration not stated)	9.1	6.2	45.7*	5.2	5.3	46.3*	-233.2	23.8*
O=C(N1CCC(Cc2ccccc2)CC1)n1ncc(C(O)(c2ccccc2)c2ccccc2)n1	1.0	-5.5	4.3	/	-0.5	/	/	/
Cc1cc(Cl)cc(C)c1OCCCCN1CCOCC1	-0.6	2.4	15.0*	0.2	-5.4	-0.8	3.9	2.5
Cc1ccc(C)c(C(=O)CCC(=O)OCn2nnc3ccccc3c2=O)c1	-1.4	7.4	-3.3	4.3	-2.9	/	/	/
O=C1NC(=O)C2C3OC(C(Br)C3Br)C12 (configuration not stated)	4.2	-8.4	3.6	-1.2	3.1	/	/	/
CC(=O)c1ccc(NC(=O)CN2CCN(CC(=O)Nc3ccc(C(C)=O)cc3)CC2)cc1	-0.9	8.6	-2.9	4.3	-0.8	/	/	/
CCc1cc(C(=O)N=Nc2c(O)[nH]c3ccc([N+](=O)[O-])cc23)c2ccccc2n1	-2.0	12.4	1.6	2.8	-7.4	/	/	/
Cc1sc2ncnc(SCC(=O)N3CCCC3=O)c2c1C	-1.8	10.3	60.8*	-0.8	-2.4	1.4	-7.0	-0.1
SMILES	UHRF1 binding	TDP2 absorb	LEDGF integ inh	Rin1-Abl PPI inh	MBD2 inh	IN multimer up	TR-FRET interf	IN-LEDGF confirm
O=C(COc1ccc(Cl)cc1)Nc1ncc([N+](=O)[O-])s1	1.8	-21.3	4.6	1.7	-3.1	/	/	/
Cc1c(-c2ccccc2)nc2ccccc2c1C(=O)O	/	/	/	-4.8	/	/	/	/
O=C(NC1CCCC1)C(c1cccnc1)N(Cc1ccc(F)cc1)C(=O)c1csnn1 (configuration not stated)	-0.3	20.9	20.6*	-1.1	1.1	0.4	-2.1	-5.8
Nc1cc(=O)[nH]c(SCC(=O)NC2CCCCCCC2)n1	4.1	-8.8	70.5*	1.2	8.3	-4.5	22.9	14.5*
CCOc1ccc(NC(=O)Nc2cc(-c3ccccc3)sc2C(=O)OC)cc1	-1.7	-1.2	21.3*	-1.0	5.9	1.5	-5.3	-2.4
Cc1ccc(/C=C/C(=O)Nc2ncc(C)s2)o1	-2.1	12.9	4.3	-1.3	-4.8	/	/	/
CCOc1ccccc1NC(=O)c1cc2c(C)nn(-c3ccccc3)c2s1	-1.4	-0.8	0.1	/	-0.3	/	/	/
O=C1C2CC=CCC2C(=O)N1c1ccc(NCCc2cccc(F)c2)c([N+](=O)[O-])c1 (configuration not stated)	3.3	-0.6	14.5*	0.3	3.0	0.5	-2.5	-8.0
Cc1ccccc1N=Nc1c(N)[nH]n(-c2ccccc2)c1=O	-8.4	3.7	0.5	/	-10.4	/	/	/
COc1cc(CCC(=O)NCc2ccc3c(c2)OCO3)cc(OC)c1OC	0.0	11.9	29.2*	2.4	8.1	-0.1	0.8	-5.0
CCC(=O)Nc1nc2ccccc2n1Cc1ccc(C)cc1	1.2	-4.0	14.1*	-1.0	3.2	-0.6	3.1	12.5
CC(C)(C)C(=O)/C=C/Nc1ccccc1O	-9.9	-10.4	15.2*	-3.5	-19.3	2.7	-9.6	0.6
CC(=O)C1=C(O)C(=O)N(c2ccc(C(=O)O)cc2)C1c1ccccc1 (configuration not stated)	0.3	5.1	-1.6	0.3	-4.0	/	/	/
Nc1nc(-c2ccco2)c(-c2ccco2)s1	8.4	3.5	29.8*	2.0	1.6	8.9*	-44.5	18.9*
C[C@H](CO)N1C[C@H](C)[C@H](CN(C)Cc2ccncc2)Oc2ncc(C#CC3CC3)cc2C1=O	6.5	-0.5	-1.9	0.7	3.2	/	/	/
CC(C)N1CCC(N2CCN(Cc3ccc4nonc4c3)CC2CCO)CC1 (configuration not stated)	-2.2	-1.9	1.2	-0.6	0.1	/	/	/
CCNC(=S)NS(=O)(=O)c1ccccc1	-0.6	4.7	-2.4	-0.4	1.9	/	/	/
